Reference: ChEMBL document CHEMBL5634186, “Structure-Activity Relationship Study of Biselyngbyolide B Reveals Mitochondrial Fission-Induced Cytotoxicity in Cancer” (ACS Med Chem Lett, 2024)
The source made the active and inactive calls. The calls are words filed in the database; no cut-off is given here.

Key:
[1] = Cytotoxicity against HEK293 cells assessed as reduction in cell viability incubated for 16 hrs by MTT assay; format: toxicity, cell-based; details: human
HCT-116 [2] = assay: Anticancer activity against human HCT-116 cells assessed as inhibition of cell viability incubated for 16 hrs by MTT assay; format: functional, cell-based; details: HCT-116, 16 h
HCT-116 [3] = assay: Induction of mitochondrial membrane potential loss in human HCT-116 cells at 0.5 to 1 uM incubated for 16 hrs by mitotracker red staining based confocal microscope analysis; format: functional, cell-based; details: dose 0.5-1 µM
Method in brief: (§1)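 HCT116 cells treated 16 h with compound (0.5 or 1 μM where dosed); stained 30 min with MitoTracker Deep Red FM (membrane potential) or CellROX Red FM (ROS); confocal imaging; mean fluorescence intensity quantified from five fields.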

HCT-116 [4] = assay: Induction of ROS generation in human HCT-116 cells at 0.5 to 1 uM incubated for 16 hrs by CellROX Red staining based confocal microscope analysis; format: functional, cell-based; details: dose 0.5-1 µM; method in brief: as §1
HCT-116 [5] = assay: Induction of mitochondrial fission in human HCT-116 cells assessed as increase in DRP1 phosphorylation at S616 at 0.5 to 1 uM incubated for 8 to 24 hrs by immunoblotting analysis; format: functional, cell-based; details: dose 0.5-1 µM, time 8-24 hrs
Method in brief: (§2)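 Immunoblot in HCT116 cells: p-DRP1 S616, p-DRP1 S637, DRP1, Mitofusin1, Mitofusin2 and MFF over time (0, 8, 16, 24 h); p-DRP1 S616, S637, DRP1, Mitofusin1 and OPA at 0.5 and 1 μM. β-Actin loading control.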

HCT-116 [6] = assay: Induction of mitochondrial fission in human HCT-116 cells assessed as decrease in DRP1 phosphorylation at S637 at 0.5 to 1 uM incubated for 8 to 24 hrs by immunoblotting analysis; format: functional, cell-based; details: dose 0.5-1 µM, time 8-24 hrs; method in brief: as §2
HCT-116 [7] = assay: Induction of ROS production in human HCT-116 cells assessed as deterioration of mitochondrial length and area at 1 uM incubated for 16 hrs in presence of CellLight Mitochondria-GFP by confocal microscopy analysis; format: functional, cell-based
Method in brief: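 HCT116 cells transfected with CellLight Mitochondria-GFP, treated 1 μM for 16 h; confocal images quantified for mitochondrial length and area.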

| Structure (SMILES) | IC50 at 16 h [1] [µM] | IC50 (HCT-116 [2]) [µM] | Activity (HCT-116 [3]) | Activity (HCT-116 [4]) | Activity (HCT-116 [5]) | Activity (HCT-116 [6]) | Activity (HCT-116 [7]) |
| --- | --- | --- | --- | --- | --- | --- | --- |
| C/C=C/C/C(C)=C\[C@H]1C/C=C/C=C/C[C@H](C)/C=C(\C)[C@@H](OC)C/C=C/[C@@H](O)CC(=O)O1 | 20.6 | 3.2 | – | – | – | – | – |
| C/C=C/C/C(C)=C\[C@H]1C/C=C/C=C/C[C@H](C)/C=C(\C)[C@@H](OC)C/C=C/CCC(=O)O1 | 15.2 | 15.6 | – | – | – | – | – |
| C/C=C/C/C(C)=C\[C@H]1C/C=C/C=C/CC/C=C(\C)[C@@H](OC)C/C=C/[C@@H](O)CC(=O)O1 | 12.5 | 6.8 | – | – | – | – | – |
| C/C=C/C/C(C)=C\[C@@H]1C/C=C/C=C/C[C@H](C)/C=C(\C)[C@@H](OC)C/C=C/[C@@H](O)CC(=O)O1 | 18.1 | 8.9 | – | – | – | – | – |
| C/C=C/C/C(C)=C\[C@H]1C/C=C/C=C/C[C@H](C)/C=C(\C)[C@@H](OC)C[C@@H](O)C[C@@H](O)CC(=O)O1 | 20.8 | 0.1 | – | – | – | – | – |
| CCCCC[C@@H]1C/C=C/C=C/C[C@H](C)/C=C(\C)[C@@H](OC)C/C=C/[C@@H](O)CC(=O)O1 | 20.2 | 23 | inactive | inactive | Active | inactive | Active |
